The record followed here is ChEMBL document CHEMBL6134776, “New anti-ovarian cancer quinolone derivatives acting by modulating microRNA processing machinery” (RSC Med Chem, 2025).

Calls of active or inactive are those of the source. The rule behind the calls is not given here.

Series [1] relates to SK-OV-3. Kind of series: Antiproliferative activity against human SK-OV-3 cells assessed as growth inhibition measured after 72 hrs. Format: functional. The method in brief:
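100 000 SKOV-3 or Wi-38 cells per 35 mm dish, allowed to adhere, then given compound at scalar concentrations. First pass ran up to 200 μM (SKOV-3) or 250 μM (Wi-38), then a narrowed range. Cells counted after 72 h and GI50/CC50 taken by linear regression with 95% CI. Three experiments in triplicate, three counts per sample.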

Another series relates to SKOV-3 (Homo sapiens). Kind of series: Antiproliferative activity against human SKOV-3 cells assessed as growth inhibition measured after 72 hrs.
The target of series [2] is T1, DNA topoisomerase 1 (Homo sapiens) (UniProt P11387).
T1 sequence (whole entry): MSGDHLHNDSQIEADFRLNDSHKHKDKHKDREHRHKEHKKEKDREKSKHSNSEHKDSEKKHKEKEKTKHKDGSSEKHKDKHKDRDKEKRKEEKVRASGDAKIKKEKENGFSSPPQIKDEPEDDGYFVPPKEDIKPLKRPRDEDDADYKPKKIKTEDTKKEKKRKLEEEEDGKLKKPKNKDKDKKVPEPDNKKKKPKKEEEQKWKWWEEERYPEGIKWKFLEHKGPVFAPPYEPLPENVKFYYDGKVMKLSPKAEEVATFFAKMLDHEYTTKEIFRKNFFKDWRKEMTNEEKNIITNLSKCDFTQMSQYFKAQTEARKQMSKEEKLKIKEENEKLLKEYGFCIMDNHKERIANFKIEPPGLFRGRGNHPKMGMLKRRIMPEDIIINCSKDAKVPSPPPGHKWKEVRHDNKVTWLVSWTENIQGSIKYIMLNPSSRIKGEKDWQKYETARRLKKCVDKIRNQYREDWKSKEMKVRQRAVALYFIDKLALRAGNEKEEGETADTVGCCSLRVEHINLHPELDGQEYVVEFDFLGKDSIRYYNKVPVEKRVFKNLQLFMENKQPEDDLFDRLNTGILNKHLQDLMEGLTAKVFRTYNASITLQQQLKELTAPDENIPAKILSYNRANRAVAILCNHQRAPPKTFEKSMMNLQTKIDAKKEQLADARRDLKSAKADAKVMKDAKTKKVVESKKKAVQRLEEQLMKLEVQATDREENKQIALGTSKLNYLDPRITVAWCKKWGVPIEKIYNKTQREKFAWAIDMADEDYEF
Description: Inhibition of human topoisomerase I at 100 uM by spectrophotometric analysis.

Another series is filed under the species Homo sapiens. Kind of series: Inhibition of human topoisomerase II at 100 uM by spectrophotometric analysis.
Series [3] deals with HCCLM3. Kind of series: Antiproliferative activity against TRBP knockout human HCCLM3 cells assessed as growth inhibition at 30 uM measured after 48 hrs by CCK-8 method. Format: functional, cell-based. The gist of the method:
(§1)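 HCCLM3 and SK-Hep-1 cells, TRBP wild-type and knockout, seeded at 10 000 cells/well and left to adhere overnight. Treated 48 h alongside a 0.1% DMSO negative control and a 125 μM enoxacin positive control. Viability read with 10% CCK-8 in DMEM, 30 min at 37 °C, at 450 nm.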
On the technique in general: Formazan colour is commonly taken as a measure of viable cells.

Series [4] deals with SK-HEP1. Kind of series: Antiproliferative activity against TRBP knockout human SK-HEP1cells assessed as growth inhibition at 30 uM measured after 48 hrs by CCK-8 method. Format: functional, cell-based. The gist of the method: as §1
The test system of series [5] is HCCLM3. Description: Antiproliferative activity against wild type human HCCLM3 cells assessed as growth inhibition at 30 uM measured after 48 hrs by CCK-8 method relative to control. Format: functional, cell-based. The method in brief:
as §1

For series [6], the system named is SK-HEP1. Description: Antiproliferative activity against wild type human SK-HEP1 cells assessed as growth inhibition at 30 uM measured after 48 hrs by CCK-8 method. Format: functional, cell-based. The method in brief:
as §1

Series [7] has as its system SK-HEP1. Kind of series: Antiproliferative activity against wild type human SK-HEP1 cells assessed as growth inhibition at 50 uM measured after 48 hrs by CCK-8 method. Format: functional, cell-based. The method in brief:
as §1

The test system of series [8] is SK-HEP1. Kind of series: Antiproliferative activity against TRBP knockout human SK-HEP1 cells assessed as growth inhibition at 50 uM measured after 48 hrs by CCK-8 method. Format: functional, cell-based. The gist of the method: as §1
The test system of the next series is MCF7. Kind of series: Antiproliferative activity against human MCF7 cells assessed as growth inhibition at 30 uM measured after 72 hrs. Format: functional, cell-based. The gist of the method: (§2)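 Cells dosed at 30 μM for 72 h in RPMI 1640 (A2780, SKOV-3) or DMEM (MCF-7, A549, HCT-116), 10% FBS, 37 °C, 5% CO2. Total and viable cell numbers taken by trypan blue with an automated counter. Viable cells given as % of DMSO; dead cells as a percentage. At least three independent experiments.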

The subject of a further series is A549. Kind of series: Antiproliferative activity against human A549 cells assessed as growth inhibition at 30 uM measured after 72 hrs. Format: functional, cell-based. The method in brief:
as §2

The next series deals with HCT-116. Description: Antiproliferative activity against human HCT-116 cells assessed as growth inhibition at 30 uM measured after 72 hrs. Format: functional, cell-based. The gist of the method:
as §2

For series [9], the system named is SK-OV-3. Description: Induction of cell death in human SK-OV-3 cells assessed as reduction in total number of cells at 30 uM incubated for 72 hrs by trypan blue staining based analysis. Format: functional. The method in brief:
as §2

Series [10] relates to A2780. Kind of series: Induction of cell death in human A2780 cells assessed as reduction in total number of cells at 30 uM incubated for 72 hrs by trypan blue staining based analysis. Format: functional. The method in brief:
as §2

Series [11] relates to A2780. Description: Induction of cell death in human A2780 cells assessed as increase in percentage of dead cells at 30 uM incubated for 72 hrs by trypan blue staining based analysis. Format: functional. The gist of the method:
as §2

Series [12] deals with A2780. Kind of series: Upregulation of cleaved PARP1 level in human A2780 cells by Western blot analysis. Format: functional, cell-based. The gist of the method:
(§3)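 SKOV-3 and A2780 given 30 μM compound for 72 h. Protein extracts run on 4–12% bis–tris gels and blotted to nitrocellulose, blocked in 5% milk. Probed for cleaved PARP and Bcl-XL, with β-actin as loading control.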
For orientation: In western blotting, separated proteins are transferred to a membrane and probed.

In series [13] the test system is A2780. Description: Downregulation of Bcl-Xl level in human A2780 cells by Western blot analysis. Format: functional, cell-based. The gist of the method:
as §3

In series [14] the test system is SK-OV-3. Description: Effect on cleaved PARP1 level in human SK-OV-3 cells by Western blot analysis. Format: functional, cell-based. The method in brief:
as §3

The subject of series [15] is SK-OV-3. Description: Effect on Bcl-Xl level in human SK-OV-3 cells by Western blot analysis. Format: functional, cell-based. The gist of the method: as §3
For series [16], the system named is A2780. Description: Antiproliferative activity against human A2780 cells assessed as growth inhibition at 30 uM measured after 72 hrs. Format: functional, cell-based. The method in brief: as §2
In another series the test system is HEK-293T. Description: Induction of RNAi enhancing activity in HEK293T cells transfected with shGAPDH assessed as decrease in amount of GAPDH mRNA at 50 uM incubated for 48 hrs by qRT-PCR. Format: functional, cell-based. Conditions: Homo sapiens. The gist of the method:
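HEK-293T stably expressing shGAPDH or scrambled shRNA (lentiviral transduction, puromycin 3 μg mL−1 selection) treated 48 h at 50 μM. GAPDH mRNA measured by qRT-PCR against ATP5O, relative to sh-Scr/DMSO set to 1. At least three independent experiments.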
In general terms: In qPCR the cycle at which signal appears reflects the starting amount.

Series [17] concerns Cisplatin-resistant A2780. Kind of series: Antiproliferative activity against human Cisplatin-resistant A2780 cells assessed as growth inhibition at 30 uM measured after 48 hrs.
The test system of series [18] is A2780. Description: Antiproliferative activity against human A2780 cells assessed as growth inhibition at 30 uM measured after 48 hrs in presence of cisplatin.
The subject of series [19] is Cisplatin-resistant A2780. Description: Antiproliferative activity against human Cisplatin-resistant A2780 cells assessed as growth inhibition at 30 uM measured after 48 hrs in presence of cisplatin.
A further series concerns HeLa. Description: Induction of miR-21-5p biogenesis in human HeLa cells assessed as decrease in renilla luciferase activity at 50 uM measured after 6 hrs by dual-luciferase reporter assay.

`CC(C)(C)n1cc(C(=O)O)c(=O)c2cc(N)c(N3CCc4ccccc43)cc21`: the GI50 in the series with SK-OV-3 [1] is above 100 µM.
On to `Cc1c(NCCN2CCCCC2)c(N)cc2c(=O)c(C(=O)O)cn(C3CC3)c12`, for which the GI50 at 72 h in the series on SKOV-3 (Homo sapiens) is at least 25 µM.
Regarding `O=C(O)c1cn(C2CC2)c2cc(N3CCc4ccccc4C3)c(F)cc2c1=O`, the inhibition result (in [2]; in the series listed under Homo sapiens) was “inactive” each time. For the same compound, the outcome in the series on HCCLM3 [3], with SK-HEP1 [4], with SK-HEP1 [6], in the series with SK-HEP1 [8], in the series with SK-OV-3 [14] and in the series on SK-OV-3 [15] was inactive. Moreover, the outcome with HCCLM3 [5], with SK-HEP1 [7], with MCF7, in the series with A549, in the series on HCT-116 and with SK-OV-3 [9] was Active. Also, the result in the series with A2780 [10], in the series with A2780 [11], in the series on A2780 [12], in the series on A2780 [13], in the series with A2780 [16] and in the series on HEK-293T was Active. Further, the result (in series [17]; in the series with A2780 [18]; in [19]; with HeLa) was Active.
`Nc1cc2c(=O)c(C(=O)O)cn(C3CC3)c2cc1N1CCc2ncncc2C1`: the GI50 at 72 h in the series on SKOV-3 (Homo sapiens) is at least 25 µM.
For the compound `Cc1c(N2Cc3ccccc3C2)c(N)cc2c(=O)c(C(=O)O)cn(C3CC3)c12`, in the series with SKOV-3 (Homo sapiens), the GI50 at 72 h was at least 25 µM.
`Cc1c(N2CCOCC2)c(N)cc2c(=O)c(C(=O)O)cn(C3CC3)c12`: the GI50 in the series on SK-OV-3 [1] was above 100 µM.
On the same count and under the same terms, then `Cc1c(N2CCC(O)CC2)c(N)cc2c(=O)c(C(=O)O)cn(C3CC3)c12`, with above 100 µM; and `Cc1c(N2CC(C)OC(C)C2)c(N)cc2c(=O)c(C(=O)O)cn(C3CC3)c12` (stereo not drawn), with 100 µM; and `Cc1c(N2CCCCC2)c(N)cc2c(=O)c(C(=O)O)cn(C3CC3)c12`, with above 100 µM.
As for `Cc1c(N2CCC3CCCCC3C2)c(N)cc2c(=O)c(C(=O)O)cn(C3CC3)c12` (stereo not drawn), the GI50 in the series on SK-OV-3 [1] was above 100 µM.

Usually GI50 stands for the concentration at which growth is held to half of that of the control.
